{"source": "ChEMBL document CHEMBL1152990", "about": "“The mechanism of action of beta-D-2'-deoxy-2'-fluoro-2'-C-methylcytidine involves a second metabolic pathway leading to beta-D-2'-deoxy-2'-fluoro-2'-C-methyluridine 5'-triphosphate, a potent inhibitor of the hepatitis C virus RNA-dependent RNA polymerase” (Antimicrob Agents Chemother, 2008)", "proteins": {"B1": {"name": "Cytidine deaminase (Homo sapiens), P32320 (protein)", "chain": "MAQKRPACTLKPECVQQLLVCSQEAKKSAYCPYSHFPVGAALLTQEGRIFKGCNIENACYPLGICAERTAIQKAVSEGYKDFRAIAIASDMQDDFISPCGACRQVMREFGTNWPVYMTKPDGTYIVMTVQELLPSSFGPEDLQKTQ"}, "B2": {"name": "UMP-CMP kinase (Homo sapiens), P30085 (protein)", "chain": "MKPLVVFVLGGPGAGKGTQCARIVEKYGYTHLSAGELLRDERKNPDSQYGELIEKYIKEGKIVPVEITISLLKREMDQTMAANAQKNKFLIDGFPRNQDNLQGWNKTMDGKADVSFVLFFDCNNEICIERCLERGKSSGRSDDNRESLEKRIQTYLQSTKPIIDLYEEMGKVKKIDASKSVDEVFDEVVQIFDKEG"}, "B3": {"name": "Deoxycytidylate deaminase (Homo sapiens), P32321 (protein)", "chain": "MSEVSCKKRDDYLEWPEYFMAVAFLSAQRSKDPNSQVGACIVNSENKIVGIGYNGMPNGCSDDVLPWRRTAENKLDTKYPYVCHAELNAIMNKNSTDVKGCSMYVALFPCNECAKLIIQAGIKEVIFMSDKYHDSDEATAARLLFNMAGVTFRKFIPKCSKIVIDFDSINSRPSQKLQ"}}, "key": {"[1]": {"substrate": "Nc1ccn([C@@H]2O[C@H](CO)[C@@H](O)[C@H]2F)c(=O)n1", "conditions": "Homo sapiens; Huh-7"}, "[2]": {"substrate": "Nc1ccn([C@H]2C[C@H](O)[C@@H](CO)O2)c(=O)n1", "conditions": "Homo sapiens; Huh-7"}, "[3]": {"substrate": "Nc1ccn([C@@H]2O[C@H](CO)[C@@H](O)[C@H]2F)c(=O)n1", "conditions": "Homo sapiens; Huh-7", "remark": "listed apart in the source"}, "[4]": {"substrate": "Nc1ccn([C@H]2C[C@H](O)[C@@H](CO)O2)c(=O)n1", "conditions": "Homo sapiens; Huh-7", "remark": "listed apart in the source"}, "[5]": {"substrate": "C[C@@]1(F)[C@H](O)[C@@H](CO)O[C@H]1n1ccc(N)nc1=O", "conditions": "Homo sapiens; Huh-7"}, "[6]": {"substrate": "C[C@@]1(O)[C@H](O)[C@@H](CO)O[C@H]1n1ccc(N)nc1=O", "conditions": "Homo sapiens; Huh-7"}, "[7]": {"substrate": "C[C@@]1(F)[C@H](O)[C@@H](CO)O[C@H]1n1ccc(N)nc1=O", "assay": "(§1) Activity of cloned cytidine deaminase in human HuH7 cells at 4 mM by spectrophotometric analysis", "format": "cell-based", "conditions": "Huh-7", "outline": "(§2)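 Recombinant human CDA cloned from Huh-7 cells. Reaction at 30°C in 50 mM Tris-HCl pH 7.5, started by adding enzyme. Deamination was followed spectrophotometrically at wavelengths chosen by substrate level, with Δɛ set per wavelength. Rates came from the linear trace and Beer's law and were fitted to Michaelis-Menten. Highest concentration tested 4 mM.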"}, "[8]": {"substrate": "C[C@@]1(O)[C@H](O)[C@@H](CO)O[C@H]1n1ccc(N)nc1=O", "assay": "as §1", "format": "cell-based", "conditions": "Huh-7", "outline": "as §2"}, "[9]": {"substrate": "C[C@@]1(F)[C@H](O)[C@@H](COP(=O)(O)O)O[C@H]1n1ccc(=O)[nH]c1=O", "assay": "Activity of cloned UMP-CMP kinase in human HuH7 cells assessed as formation of RO2433 diphosphate by spectrophotometry", "format": "cell-based", "conditions": "Huh-7", "outline": "(§3)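 Recombinant human kinase read out by PK/LDH coupling, following NADH oxidation at 340 nm. Rates were measured over varied substrate levels and fitted for steady-state parameters.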"}, "[10]": {"substrate": "C[C@@]1(F)[C@H](O)[C@@H](COP(=O)(O)O)O[C@H]1n1ccc(=O)[nH]c1=O", "assay": "Ratio of Kcat to Km for cloned UMP-CMP kinase in human HuH7 cells assessed as formation of RO2433 diphosphate by spectrophotometry", "format": "cell-based", "conditions": "Huh-7", "outline": "as §3"}, "[11]": {"substrate": "Nc1ccn([C@H]2C[C@H](O)[C@@H](COP(=O)(O)O)O2)c(=O)n1", "assay": "Activity of cloned deoxycytidylate deaminase in human HepG2 cells by spectrophotometric analysis", "format": "cell-based", "outline": "(§4)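 Recombinant human DCTD cloned from HepG2 cells, 9.3 nM final, with dCMP substrate. Spectrophotometric deamination at 37°C, monitoring absorbance at 290 nm (Δɛ = 1,694 M−1 cm−1). Rates from linear traces were fitted to Michaelis-Menten to obtain Km, kcat and kcat/Km.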"}, "[12]": {"substrate": "C[C@@]1(F)[C@H](O)[C@@H](COP(=O)(O)O)O[C@H]1n1ccc(N)nc1=O", "assay": "Activity of cloned deoxycytidylate deaminase in human HepG2 cells by HPLC assay", "format": "cell-based", "outline": "(§5)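 Recombinant His-tagged human DCTD cloned from HepG2 cells. 0.56 μg enzyme in 50 mM Tris-HCl pH 7.5, 2 mM MgCl2, 20 mM β-mercaptoethanol, at 37°C. Samples taken at 5, 10 and 20 min, quenched with HCl and filtered. Nucleotides were resolved by SAX HPLC (KH2PO4 pH 3.5 gradient), detected at 254 nm and quantified against standard curves.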"}, "[13]": {"substrate": "C[C@@]1(F)[C@H](O)[C@@H](COP(=O)(O)O)O[C@H]1n1ccc(N)nc1=O", "assay": "Ratio of Kcat to Km for cloned deoxycytidylate deaminase in human HepG2 cells by HPLC assay", "format": "cell-based", "outline": "as §5"}, "[14]": {"substrate": "Nc1ccn([C@H]2C[C@H](O)[C@@H](COP(=O)(O)O)O2)c(=O)n1", "assay": "Ratio of Kcat to Km for cloned deoxycytidylate deaminase in human HepG2 cells by spectrophotometric analysis", "format": "cell-based", "outline": "as §4"}}, "data": [{"protein": "B1", "values": [{"measurement": "Km", "setting": "[1]", "value": 27, "unit": "µM"}, {"measurement": "kcat", "setting": "[1]", "value": 3.8, "unit": "s⁻¹"}, {"measurement": "Km", "setting": "[2]", "value": 41, "unit": "µM"}, {"measurement": "kcat", "setting": "[2]", "value": 4.8, "unit": "s⁻¹"}, {"measurement": "kcat/Km", "setting": "[3]", "value": 140000, "unit": "M⁻¹ s⁻¹"}, {"measurement": "kcat/Km", "setting": "[4]", "value": 120000, "unit": "M⁻¹ s⁻¹"}, {"measurement": "kcat/Km", "setting": "[5]", "value": 65, "unit": "M⁻¹ s⁻¹"}, {"measurement": "kcat/Km", "setting": "[6]", "value": 58, "unit": "M⁻¹ s⁻¹"}, {"measurement": "Km", "setting": "[7]", "value": 4000, "unit": "µM"}, {"measurement": "kcat", "setting": "[7]", "value": 0.26, "unit": "s⁻¹"}, {"measurement": "Km", "setting": "[8]", "value": 3100, "unit": "µM"}, {"measurement": "kcat", "setting": "[8]", "value": 0.18, "unit": "s⁻¹"}]}, {"protein": "B2", "values": [{"measurement": "Km", "setting": "[9]", "value": 870, "unit": "µM"}, {"measurement": "kcat", "setting": "[9]", "value": 7.9, "unit": "s⁻¹"}, {"measurement": "kcat/Km", "setting": "[10]", "value": 9100, "unit": "M⁻¹ s⁻¹"}]}, {"protein": "B3", "values": [{"measurement": "Km", "setting": "[11]", "value": 87, "unit": "µM"}, {"measurement": "kcat", "setting": "[11]", "value": 246, "unit": "s⁻¹"}, {"measurement": "Km", "setting": "[12]", "value": 2000, "unit": "µM"}, {"measurement": "kcat", "setting": "[12]", "value": 0.82, "unit": "s⁻¹"}, {"measurement": "kcat/Km", "setting": "[13]", "value": 400, "unit": "M⁻¹ s⁻¹"}, {"measurement": "kcat/Km", "setting": "[14]", "value": "2.8e+06", "unit": "M⁻¹ s⁻¹"}]}]}
